Test results as given in ChEMBL document CHEMBL1828601, “Small molecule peptidomimetic inhibitors of importin α/β mediated nuclear transport” (Bioorg Med Chem, 2010).
Activity calls are given as the source filed them. The rule behind the calls is not given here.

Assays:
FGM [1] = assay: Inhibition of importin alpha/beta-mediated nuclear transportation of Alexa555-BSA-NLS in human FGM cell nucleus at 500 uM after 30 mins by fluorescence microscopy; assay type: cell-based
FGM [2] = assay: Inhibition of importin alpha/beta-mediated nuclear transportation of Alexa555-GST-M9 in human FGM cell nucleus at 500 uM after 30 mins by fluorescence microscopy; assay type: cell-based
Summary of the method: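 Transportin-dependent import measured the same way in permeabilized FGM cells, with 0.5 μM Alexa555-GST-M9 cargo in place of BSA-NLS. Conditions: 3 mg/ml HeLa cytosol, ATP-regenerating system, 0.2 mM GTP, 1% DMSO, 30 min at 30°C. Positive control was 1 mg/ml WGA. Nuclear cargo fluorescence quantified per nucleus by automated imaging.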

[3] = Inhibition of importin alpha/beta-mediated nuclear transportation of Alexa555-BSA-NLS in human FGM cell nucleus after 30 mins by fluorescence microscopy; assay type: cell-based
[4] = Inhibition of importin-beta binding to immobilized GST-IBB domain of importin alpha at 50 uM by surface plasmon resonance assay
[5] = Inhibition of importin-beta binding to immobilized GST-FG domain of Nup153 at 50 uM by surface plasmon resonance assay
[6] = Inhibition of importin-beta binding to immobilized GST-RanQLGTP at 50 uM by surface plasmon resonance assay
FGM [7] = assay: Selectivity ratio of IC50 for importin alpha/beta-mediated nuclear transportation of Alexa555-BSA-NLS to IC50 for importin alpha/beta-mediated nuclear transportation of Alexa555-GST-M9 in human FGM cell nucleus; assay type: cell-based

Row | Compound | inhibition (FGM [1]) | inhibition (FGM [2]) | further results
1 | N[C@@H](CCc1ccccc1)C(=O)Nc1ccc(C(=O)N[C@@H](CCc2ccccc2)C(=O)O)cc1OCc1ccc(Cl)cc1 | Active | Active | –
2 | CC(C)[C@H](N)C(=O)Nc1ccc(C(=O)N[C@@H](CCc2ccccc2)C(=O)O)cc1OCc1ccc(Cl)cc1 | inactive | inactive | –
3 | N[C@@H](Cc1cnc[nH]1)C(=O)N1C[C@@H](C(=O)NCCc2c[nH]cn2)[C@H](C(=O)NCCc2c[nH]c3ccccc23)C1 | inactive | inactive | –
4 | CC[C@H](C)[C@H](NC(=O)c1ccc(NC(=O)[C@@H](N)CC(C)C)c(OCc2c[nH]cn2)c1)C(=O)O | inactive | inactive | –
5 | N[C@@H](Cc1ccccc1)C(=O)Nc1ccc(C(=O)N[C@@H](CCc2ccccc2)C(=O)O)cc1OCc1ccc(Cl)cc1 | Active | Active | –
6 | C[C@H](N)C(=O)N1C[C@@H](C(=O)NCCCCN)[C@H](C(=O)NCCc2ccc3ccccc3c2)C1 | inactive | inactive | –
7 | COc1ccc(C[C@H](N)C(=O)N2C[C@@H](C(=O)NCCCCN)[C@H](C(=O)NCCc3ccc4ccccc4c3)C2)cc1 | inactive | inactive | –
8 | NC(=O)C[C@H](N)C(=O)Nc1ccc(C(=O)N[C@@H](CCc2ccccc2)C(=O)O)cc1OCc1ccc(Cl)cc1 | Active | Active | –
9 | N[C@@H](CO)C(=O)N1C[C@@H](C(=O)NCCc2c[nH]cn2)[C@H](C(=O)NCCc2c[nH]c3ccccc23)C1 | inactive | inactive | –
10 | C[C@@H](O)[C@H](N)C(=O)Nc1ccc(C(=O)N[C@@H](CCc2ccccc2)C(=O)O)cc1OCc1ccc(Cl)cc1 | inactive | inactive | –
11 | NCCCCNC(=O)[C@@H]1CN(C(=O)[C@@H](N)CCCCN)C[C@H]1C(=O)NCCc1ccc2ccccc2c1 | inactive | inactive | –
12 | NCCCCNC(=O)[C@@H]1CN(C(=O)[C@@H](N)CCc2ccc(Cl)cc2)C[C@H]1C(=O)NCCc1ccc2ccccc2c1 | inactive | inactive | –
13 | CC[C@H](C)[C@H](N)C(=O)Nc1ccc(C(=O)N[C@@H](CCc2ccccc2)C(=O)O)cc1OCc1ccccc1 | Active | – | IC50 [3]: 106000 nM; Kd [4]: 42 nM; Kd [5]: 16 nM; Kd [6]: 61 nM; Ratio IC50 (FGM [7]): > 15
14 | NCCCCNC(=O)[C@@H]1CN(C(=O)[C@@H](N)CC(=O)O)C[C@H]1C(=O)NCCc1ccc2ccccc2c1 | inactive | inactive | –
15 | C[C@H](N)C(=O)Nc1ccc(C(=O)N[C@@H](CCc2ccccc2)C(=O)O)cc1OCc1ccc(Cl)cc1 | Active | Active | –
16 | CC[C@H](C)[C@H](NC(=O)c1ccc(NC(=O)[C@H](C)N)c(OCc2c[nH]cn2)c1)C(=O)O | inactive | inactive | –
17 | CC(C)[C@H](N)C(=O)N1C[C@@H](C(=O)NCCc2c[nH]cn2)[C@H](C(=O)NCCc2c[nH]c3ccccc23)C1 | inactive | inactive | –
18 | CC[C@H](C)[C@H](NC(=O)c1ccc(NC(=O)[C@@H](N)CC(N)=O)c(OCc2c[nH]cn2)c1)C(=O)O | inactive | inactive | –
19 | NCCCCNC(=O)[C@@H]1CN(C(=O)[C@@H](N)CO)C[C@H]1C(=O)NCCc1ccc2ccccc2c1 | inactive | inactive | –

Row | Compound | inhibition (FGM [1]) | inhibition (FGM [2]) | further results
20 | NCCCCNC(=O)[C@@H]1CN(C(=O)[C@@H](N)Cc2cnc[nH]2)C[C@H]1C(=O)NCCc1ccc2ccccc2c1 | inactive | inactive | –
21 | CC[C@@H](C)[C@H](NC(=O)c1ccc(NC(=O)[C@@H](N)CO)c(OCc2c[nH]cn2)c1)C(=O)O | Active | Active | –
22 | C[C@H](N)C(=O)N1C[C@@H](C(=O)NCCc2c[nH]cn2)[C@H](C(=O)NCCc2c[nH]c3ccccc23)C1 | inactive | inactive | –
23 | NCCCCNC(=O)[C@@H]1CN(C(=O)[C@@H](N)CC(N)=O)C[C@H]1C(=O)NCCc1ccc2ccccc2c1 | inactive | inactive | –
24 | CC[C@H](C)[C@H](NC(=O)c1ccc(NC(=O)[C@@H](N)CCSC)c(OCc2c[nH]cn2)c1)C(=O)O | inactive | inactive | –
25 | CC[C@H](C)[C@H](NC(=O)c1ccc(NC(=O)[C@@H](N)Cc2ccc(Cl)cc2)c(OCc2c[nH]cn2)c1)C(=O)O | inactive | inactive | –
26 | CC[C@H](C)[C@H](NC(=O)c1ccc(NC(=O)[C@@H](N)C(C)C)c(OCc2c[nH]cn2)c1)C(=O)O | inactive | inactive | –
27 | N[C@@H](Cc1ccc(O)cc1)C(=O)Nc1ccc(C(=O)N[C@@H](CCc2ccccc2)C(=O)O)cc1OCc1ccc(Cl)cc1 | Active | Active | –
28 | NCCCCNC(=O)[C@@H]1CN(C(=O)[C@@H](N)Cc2ccc(Cl)cc2)C[C@H]1C(=O)NCCc1ccc2ccccc2c1 | inactive | inactive | –
29 | C[C@@H](O)[C@H](N)C(=O)N1C[C@@H](C(=O)NCCc2c[nH]cn2)[C@H](C(=O)NCCc2c[nH]c3ccccc23)C1 | inactive | inactive | –
30 | N[C@@H](CO)C(=O)Nc1ccc(C(=O)N[C@@H](CCc2ccccc2)C(=O)O)cc1OCc1ccc(Cl)cc1 | Active | Active | –
31 | N[C@@H](CCc1ccccc1)C(=O)N1C[C@@H](C(=O)NCCc2c[nH]cn2)[C@H](C(=O)NCCc2c[nH]c3ccccc23)C1 | Active | Active | –
32 | CC[C@H](N)C(=O)Nc1ccc(C(=O)N[C@@H](CCc2ccccc2)C(=O)O)cc1OCc1ccc(Cl)cc1 | Active | Active | –
33 | NCCCCNC(=O)[C@@H]1CN(C(=O)[C@@H](N)Cc2ccccc2)C[C@H]1C(=O)NCCc1ccc2ccccc2c1 | inactive | inactive | –
34 | N[C@@H](Cc1ccc2ccccc2c1)C(=O)N1C[C@@H](C(=O)NCCc2c[nH]cn2)[C@H](C(=O)NCCc2c[nH]c3ccccc23)C1 | Active | Active | –
35 | CC[C@H](C)[C@H](NC(=O)c1ccc(NC(=O)[C@@H](N)CCc2ccccc2)c(OCc2c[nH]cn2)c1)C(=O)O | Active | Active | –
36 | CC(C)C[C@H](N)C(=O)N1C[C@@H](C(=O)NCCCCN)[C@H](C(=O)NCCc2ccc3ccccc3c2)C1 | inactive | inactive | –
37 | CC[C@H](C)[C@H](NC(=O)c1ccc(NC(=O)CN)c(OCc2c[nH]cn2)c1)C(=O)O | inactive | inactive | –
